Compound activity deposited in PubChem BioAssay by several laboratories.
Rows were chosen to be rich in hits. Some 3.5% of all compounds tested hit in one or more screens of this group.
ABCB1 inh: blocks JC-1 efflux by human ABCB1 transporter | hit rate 0.067% among 190,000 | CCRF-Adr cells, flow cytometry | AID 1326 | inhibition, % at 6.6 µM; in the data active = inhibition above about 40%;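 also: 0% = vehicle and 100% = reference inhibitor; higher value means more JC-1 retained so stronger ABCB1 efflux block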
Target sequence (P08183 whole entry, looked up): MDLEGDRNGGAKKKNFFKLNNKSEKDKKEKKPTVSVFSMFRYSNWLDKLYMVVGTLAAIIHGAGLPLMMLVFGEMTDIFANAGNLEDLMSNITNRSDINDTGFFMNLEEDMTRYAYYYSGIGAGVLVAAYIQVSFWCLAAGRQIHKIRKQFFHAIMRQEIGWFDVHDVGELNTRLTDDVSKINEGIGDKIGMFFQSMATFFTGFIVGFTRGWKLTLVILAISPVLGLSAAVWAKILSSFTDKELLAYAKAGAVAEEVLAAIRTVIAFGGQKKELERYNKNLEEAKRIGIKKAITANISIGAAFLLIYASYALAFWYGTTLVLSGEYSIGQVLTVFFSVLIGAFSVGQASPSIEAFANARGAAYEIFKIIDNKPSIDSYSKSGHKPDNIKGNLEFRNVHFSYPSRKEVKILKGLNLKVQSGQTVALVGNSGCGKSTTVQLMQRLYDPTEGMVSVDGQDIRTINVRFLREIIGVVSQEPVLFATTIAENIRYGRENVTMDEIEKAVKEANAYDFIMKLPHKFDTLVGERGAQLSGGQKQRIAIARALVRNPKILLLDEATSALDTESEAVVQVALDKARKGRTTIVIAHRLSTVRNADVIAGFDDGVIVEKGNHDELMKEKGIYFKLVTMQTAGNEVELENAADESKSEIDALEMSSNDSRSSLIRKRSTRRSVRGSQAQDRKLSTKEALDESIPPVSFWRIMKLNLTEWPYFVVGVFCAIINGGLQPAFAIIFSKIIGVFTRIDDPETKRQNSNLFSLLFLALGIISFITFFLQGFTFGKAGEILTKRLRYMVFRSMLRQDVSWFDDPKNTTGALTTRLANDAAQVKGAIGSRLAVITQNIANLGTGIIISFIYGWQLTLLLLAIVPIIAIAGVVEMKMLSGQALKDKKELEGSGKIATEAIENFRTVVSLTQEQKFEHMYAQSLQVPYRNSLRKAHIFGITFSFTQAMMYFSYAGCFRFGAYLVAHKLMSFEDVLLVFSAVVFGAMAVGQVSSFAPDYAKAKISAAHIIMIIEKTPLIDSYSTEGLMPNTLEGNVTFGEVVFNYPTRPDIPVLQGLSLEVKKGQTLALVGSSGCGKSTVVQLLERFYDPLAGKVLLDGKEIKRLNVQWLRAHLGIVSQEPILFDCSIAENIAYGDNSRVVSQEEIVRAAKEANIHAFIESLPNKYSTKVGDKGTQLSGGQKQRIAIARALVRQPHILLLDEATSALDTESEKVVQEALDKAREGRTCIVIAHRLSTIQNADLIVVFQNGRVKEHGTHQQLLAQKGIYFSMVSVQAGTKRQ
WT yeast gro inh: growth inhibition of WT yeast, mitochondrial fusion screen; mitochondrial fusion phenotypic screen, WT strain; inhibition, % at 10 µM; hit rate 2.1% among 190,000; AID 1362; in the data active = inhibition above about 58%; tested in S. cerevisiae
MEKK3 PB1 HTS: raises or lowers MEK5 binding to the human MEKK3 PB1 domain; Q99759; bead-based flow cytometry, Alexa488-MEK5 binding to MEKK3; actives lie on both sides; 0 = blocked by unlabeled MEK5, 100 = vehicle; binding response (% of control), % at 10 µM; hit rate 1.4% among 290,000;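 active = binding response more than 3 SD above or below the average of its plate-row segment, actives on both sides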;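 also: Alexa488 bead fluorescence after subtracting the streptavidin-only scavenger bead signal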
ABCG2 inh: inhibitors of human ABCG2 transporter, ABCB1 counter-screen; Q9UNQ0; IgMXP3 cells, JC-1 efflux, flow cytometry; inhibition, % at 6.6 µM; hit rate 0.1% among 190,000; AID 1325;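 active = inhibition above 80%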;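 also: 0% = DMSO and 100% = nicardipine control wells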
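Test system: IgMXP3 (ABCG2) plus far-red-tagged CCRF-Adr (ABCB1) cells / Amount: 3 million cells/mL in well / Reagent: JC-1 transporter substrate / Timing: 10 min compound exposure, 25 °C / Signal: flow cytometry, 530 nm JC-1 signal / Read-out: percent efflux inhibition, scaled nicardipine 100% to DMSO 0% / Benchmarks: nicardipine as high control, DMSO as low control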
MEKK2 mut-MEK5: signal of MEK5 binding to mutant human MEKK2 PB1 domain | bead flow cytometry, Alexa488-MEK5 binding to MEKK2 mutant | percent response, % at 10 µM | hit rate 0.35% among 290,000; in the data active = percent response above about 24%, passing the limit was not always enough
MEKK2 WT-MEK5: raises or lowers MEK5 binding to wildtype human MEKK2 PB1 domain; bead flow cytometry, Alexa488-MEK5 binding to MEKK2 WT; actives lie on both sides; binding response (% of control), % at 10 µM; hit rate 1.1% among 290,000; in the data active = binding response below about 67% or above about 130%
MEKK2wt confirm: raises or lowers MEK5 binding to wildtype human MEKK2, retest | shares compounds with MEKK3 PB1 HTS | bead flow cytometry, Alexa488-MEK5 binding to MEKK2 WT; actives lie on both sides | binding response (% of control), % at 10 µM | hit rate 2.4% among 5,900 | AID 1892; in the data active = binding response below about 16% or above about 210%; inactive = in between
MEKK2mut-MEK5: signal of MEK5 binding to mutant human MEKK2, retest; bead flow cytometry, Alexa488-MEK5 binding to MEKK2 mutant; AID 1893; shares compounds with MEKK3 PB1 HTS; hit rate 2% among 5,900; percent response, % at 10 µM; in the data active = percent response mostly above about 71%, no sharp cut-off; inactive = mostly below about 38%;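 also: higher means compound restores mutant binding toward wildtype level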
MEKK3 confirm: confirmation of inhibitors of MEK5 binding to human MEKK3 | shares compounds with MEKK3 PB1 HTS | bead flow cytometry, Alexa488-MEK5 binding to MEKK3; hits give low values | binding response (% of control), % at 10 µM | hit rate 1.8% among 5,900 | AID 1894;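 active = binding response below 72% of control, or above a set upper limit, though filed actives all read lower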;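 also: 100% = DMSO only wells and 0% = binding blocked by excess unlabeled MEK5; lower values mean stronger disruption of MEK5 binding to MEKK3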
* = called active by the depositor; nt = not tested or not shown; [ ] = another dose, or the depositor's remark.

SMILES | ABCB1 inh | WT yeast gro inh | MEKK3 PB1 HTS | ABCG2 inh | MEKK2 mut-MEK5 | MEKK2 WT-MEK5 | MEKK2wt confirm | MEKK2mut-MEK5 | MEKK3 confirm
COc1cc(CNCCc2ccc3c(c2)OCO3)ccc1O | nt | nt | 102 | nt | 6 | 108 | nt | nt | nt
Cc1cccc(-n2c(-c3cccs3)nc3ccccc3c2=O)c1 | 1 | -4 | 130* | 11 | 0 | 100 | 98 | -5 | 103
CC(C)(C)C(=O)NC1CCSC1=O (stereo unspecified) | 1 | -11 | 99 | 1 | -2 | 99 | nt | nt | nt
CP(=O)(Nc1ccccc1)C(Cl)(Cl)Cl (stereo unspecified) | 0 | 9 | 98 | 0 | 0 | 98 | nt | nt | nt
c1ccc2c(CN3CCCCCCC3)c[nH]c2c1 | 0 | 3 | nt | 1 | nt | nt | nt | nt | nt
Cc1cccc(C(O)(C(=O)NNC(=O)CN2CCN(C)CC2)c2cccc(C)c2)c1 | 0 | -5 | 90 | 29 | 1 | 98 | nt | nt | nt
CC(=NCCN1CCCCC1)c1c(O)n(-c2ccc(Cl)cc2)c(=O)[nH]c1=O | 0 | 4 | 107 | 0 | 6 | 114 | nt | nt | nt
N#CC(C#N)=NNc1ccc(-n2ccc(C(F)(F)F)n2)cc1 | nt | nt | 93 | nt | -6 | 91 | nt | nt | nt
Cc1[nH]c2ccc(OC(F)(F)F)cc2c1CCNCc1cccc([N+](=O)[O-])c1 | nt | nt | 108 | nt | 25* | 148* | 170 | 45 | 104
COc1ccc(CNCCc2ccc3c(c2)OCO3)cc1Br | nt | nt | 98 | nt | 3 | 105 | nt | nt | nt
O=C1C2CCCN2C(c2cccc(Cl)c2)N1c1ccccn1 (stereo unspecified) | 0 | 1 | 0.0*[inhibitor] | 1 | -17 | 0.0*[inhibitor] | 102 | 2 | 101
C=CCn1c(=O)c(C=Nc2c(OC)cccc2[N+](=O)[O-])c(O)n(CCCC)c1=O | 3 | -1 | 98 | 5 | -1 | 98 | nt | nt | nt
Cc1cc(C=C(C#N)C#N)ccc1N1CCCC1 | 0 | -3 | 82 | 5 | -12 | 63*[inhibitor] | 83 | -10 | 92
CCCCCCCSc1cc(OC)c(CCNC)cc1OC | 3 | 94* | 92 | 13 | 23 | 149* | 130 | 11 | 81
O=S(=O)(c1ccc(Cl)cc1)N1CCCCC1c1cccnc1 (stereo unspecified) | 0 | 8 | 130* | 1 | 1 | 117 | 98 | -1 | 103
OC(c1ccccc1)(c1ccccc1)C1CCNCC1 | 0 | 7 | 101 | 1 | 9 | 136* | 105 | 7 | 101
Cc1nc2cc(-c3cccc(F)c3)nn2c(C)c1CCC(=O)N1CCC2(CC1)OCCO2 | 2 | -7 | 103 | 29 | 1 | 102 | nt | nt | nt
COc1ccccc1N1CCN(CCc2ccccc2)CC1 | nt | nt | 100 | nt | 7 | 103 | nt | nt | nt
O=c1[nH]c(=S)[nH]c(O)c1/C=C1/C=c2ccccc2=N1 | nt | nt | 105 | nt | 3 | 103 | nt | nt | nt
CCOc1c(Cl)cc(CNCCc2c[nH]c3ccccc23)cc1OC | 3 | 34 | 102 | 2 | 38 | 156* | 127 | 13 | 102
Cc1nc2c(-c3ccccc3)c(C)nn2c(C)c1CCC(=O)N1CCC2(CC1)OCCO2 | 0 | 7 | 44*[inhibitor] | 9 | -29 | 101 | 106 | 0 | 100
CC[n+]1c(/C=C/N(C)c2ccccc2)sc2ccc(Cl)cc21 | 1 | -2 | 83 | 3 | -14 | 54*[inhibitor] | 72 | -9 | 88
Cc1cc(C)n(-c2ccc(NN=C(C#N)C#N)cc2)n1 | nt | nt | 40*[inhibitor] | nt | -57 | 43*[inhibitor] | 94 | -5 | 90
COC(=O)N(c1ccccc1)P(=O)(Oc1ccccc1)Oc1ccccc1 | nt | nt | 101 | nt | 1 | 102 | nt | nt | nt
COC(=O)C1=Nc2ccccc2/C1=C\c1c(O)n(C)c(=O)n(C)c1=O | nt | nt | 74*[inhibitor] | nt | -30 | 55*[inhibitor] | 98 | -4 | 100
SMILES | ABCB1 inh | WT yeast gro inh | MEKK3 PB1 HTS | ABCG2 inh | MEKK2 mut-MEK5 | MEKK2 WT-MEK5 | MEKK2wt confirm | MEKK2mut-MEK5 | MEKK3 confirm
CCOC(=O)c1c(-n2c(C)cc(/C=C3/C(=O)NC(=O)N(CC)C3=O)c2C)sc2c1CCCC2 | nt | nt | 102 | nt | 2 | 88 | nt | nt | nt
Nc1ccc2c(c1)Cc1ccccc1-2 | -1 | -9 | 133* | -3 | 0 | 107 | 101 | -1 | 100
COc1ccc2c3c([nH]c2c1)C(C)=NCC3 | 0 | 2 | 82 | -1 | 4 | 29*[inhibitor] | 103 | -3 | 100
Cc1ccc(C(O)(C(=O)NNC(=O)CN2CCN(C)CC2)c2ccc(C)cc2)cc1 | 0 | -3 | 67*[inhibitor] | 3 | 0 | 101 | 106 | 6 | 107
Cc1ccc2c(c1)C1CN(C)CCC1N2C(=O)c1ccco1 (stereo unspecified) | 0 | -4 | 71*[inhibitor] | 1 | -15 | 83 | 107 | -4 | 100
c1ccc(C2N3CCCN23)cc1 (stereo unspecified) | 0 | -3 | 108 | 1 | 8 | 112 | nt | nt | nt
CCOC(=O)C1CCCN(c2ccc([N+](=O)[O-])c3nonc23)C1 (stereo unspecified) | 3 | 9 | 92 | 8 | -20 | 81 | nt | nt | nt
c1ccc2c(CN3CCN(C4CCCCC4)CC3)c[nH]c2c1 | 1 | 6 | 114 | 5 | 44* | 168* | 167 | 50 | 105
CC(C)OP(=O)(OC(C)C)C(O)c1cccnc1 (stereo unspecified) | 0 | -6 | 113 | 0 | 0 | 99 | nt | nt | nt
C=C1[C@H]2C[C@H]3[C@H]4N5C[C@]6(C)CCC[C@]47[C@H]([C@H]2O)[C@]3(C[C@]5(O)[C@H]67)[C@@H]1O | nt | nt | 101 | nt | 2 | 98 | nt | nt | nt
ON1C2CCCCC2N(O)C1c1ccccc1 (stereo unspecified) | 0 | -1 | 22*[inhibitor] | 5 | -33 | 33*[inhibitor] | 103 | 3 | 103
O=P(NCc1ccccc1)(Oc1ccccc1)Oc1ccccc1 | 1 | 9 | 96 | 12 | 0 | 92 | nt | nt | nt
CC(C)OP(=O)(OC(C)C)C(O)c1ccc(Br)cc1 (stereo unspecified) | 0 | -3 | 149* | 0 | -1 | 108 | 105 | 2 | 104
CC(=O)Nc1ccc(C(=O)OCC(=O)Nc2ccc(Cl)cc2C(=O)c2ccccc2)cc1 | 0 | 40 | 90 | -7 | -4 | 92 | nt | nt | nt
Fc1ccc(CCNCc2cccc(Cl)c2)cc1 | 1 | 40 | 75*[inhibitor] | 2 | -7 | 93 | 111 | 18 | 105
Cc1[nH]c2ccc(OC(F)(F)F)cc2c1CCNCc1ccc(Cl)cc1 | nt | nt | 101 | nt | 37* | 174* | 195 | 43 | 106
